Assay results published in article PMC9401513 (Clinical Cancer Research, 2021).
“Also recorded” adds a separate entry of the source.

Experiments:
[1] = system: patients with advanced solid tumors; test: Dose-limiting toxicity, MTD and RP2D determination; assay type: in vivo, human
In short: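 Dose escalation followed the modified toxicity probability interval method. Target DLT rate was 25%, with an acceptable interval of 20–30%, a beta(0.75, 0.65) prior and a 0.975 exclusion threshold. DLTs were treatment-related events in cycle 1, monitored over 28 days: grade 4 neutropenia >7 days, grade ≥3 nonhematologic nonhepatic toxicity, or >2-week cycle delay. MTD was the highest dose with DLT rate <0.30 in ≥9 evaluable patients. Dosing was IV every 3 weeks (0.2–3.7 mg/kg) or every 2 weeks (2.1, 2.8, 3.2 mg/kg).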

[2] = Clinical pharmacokinetics; assay type: in vivo, human; conditions: for systemic exposure (AUCtau, Cmax) versus dose: 0.2 to 3.7 mg/kg every 3 weeks dose levels of PF-06647020; for Cmax: ADC, Cycle 1 single dose, geometric mean (geometric % CV)
[3] = system: platinum-resistant ovarian cancer; test: Objective tumor response by RECIST v1.1, ovarian cancer; assay type: in vivo, human
In short: (§1)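 Investigators assessed tumor response by RECIST v1.1 every 6 weeks (every-3-weeks cohorts) or every 8 weeks (every-2-weeks cohorts). CR and PR in expansion cohorts were confirmed by repeat assessment at least 4 weeks later, and ORR was calculated. NSCLC patients were preselected for moderate-to-high tumor PTK7 by IHC. Later TNBC patients were preselected for moderately high-to-high PTK7. Ovarian cancer patients were platinum-resistant and not preselected.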

advanced NSCLC = test: Objective tumor response by RECIST v1.1, NSCLC; assay type: in vivo, human
In short: as §1

[4] = system: patient-derived xenograft models; conditions: cited from earlier work
[5] = every 2 weeks, N = 19, (95% CI)
[6] = every 3 weeks, N = 44, (95% CI)
[7] = every 2 weeks, N = 6, (95% CI), NR, not reached
[8] = every 3 weeks, N = 25, (95% CI)

B1: cofetuzumab pelidotin (conjugate, chains of the INN, looked up)
VH: QVQLVQSGPEVKKPGASVKVSCKASGYTFTDYAVHWVRQAPGKRLEWIGVISTYNDYTYNNQDFKGRVTMTRDTSASTAYMELSRLRSEDTAVYYCARGNSYFYALDYWGQGTSVTVSS
VL: EIVLTQSPATLSLSPGERATLSCRASESVDSYGKSFMHWYQQKPGQAPRLLIYRASNLESGIPARFSGSGSGTDFTLTISSLEPEDFAVYYCQQSNEDPWTFGGGTKLEIK
modifications: auristatin-0101 payload, vc linker
DLT observed ([1]; 2.8 mg/kg every 2 weeks, n = 10): grade 3 neutropenic infection in 1 patient
DLT observed ([1]; 3.2 mg/kg every 2 weeks, n = 12): grade 3 abdominal pain in 2 patients
DLTs reported ([1]; 3.7 mg/kg every 3 weeks (highest dose), n = 6, two DLTs): grade 3 headache and fatigue; also recorded: grade 3 headache and grade 3 fatigue
DLT rate ([1]; 3.7 mg/kg every 3 weeks, n = 6): 33%
MTD ([1]; every 2 weeks regimen, dose levels 2.1-3.2 mg/kg): not reached
MTD (estimated as protocol specified) ([1]; every 3 weeks): 2.8 mg/kg
RP2D (recommended phase II dose) ([1]; every 3 weeks): 2.8 mg/kg
AUC ratio between ADC and total antibody ([2]; 2.8 mg/kg every 3 weeks): approximately 0.9
systemic exposure (AUCtau, Cmax) versus dose [2]: generally increased in a dose-related manner
systemic exposure (AUCtau, Cmax) versus dose ([2]; listed as ADC): generally increased in a dose-proportional manner
Cmax ([2]; 2.8 mg/kg Q2W IV): 99.7 µg/mL
Cmax ([2]; 2.8 mg/kg Q3W IV): 79.8 µg/mL
CR (number) ([3]; 2.1 mg/kg every 3 weeks): 1
CR (number) ([3]; 2.8 mg/kg every 2 weeks): 1
PR (number) ([3]; 2.8 mg/kg every 2 weeks): 2
CR (number) ([3]; 3.2 mg/kg every 2 weeks): 1
PR (number) ([3]; 3.2 mg/kg every 2 weeks): 1
overall objective response rate ([3]; both regimens, n = 63): 27%
patients achieving CR ([3]; every 2 weeks): 11%
patients achieving PR ([3]; every 2 weeks): 16%
ORR [3, 5]: 26 (9–51) %
mDOR [3, 5]: 6.5 (3.9–8.3) mo
mPFS [3, 5]: 3.8 (3.1–7.4) mo
patients achieving CR ([3]; every 3 weeks): 7%
patients achieving PR ([3]; every 3 weeks): 21%
ORR [3, 6]: 27 (15–43) %
mDOR [3, 6]: 4.2 (2.8–8.3) mo
mPFS [3, 6]: 2.9 (2.3–5.5) mo
PRs (number) (advanced NSCLC; 2.8 mg/kg every 3 weeks): 4
PRs (number) (advanced NSCLC; 3.2 mg/kg every 2 weeks): 2
overall objective response rate (advanced NSCLC; both regimens, n = 31): 19%
CR (advanced NSCLC; every 2 weeks, N = 6): 0 N
PR (advanced NSCLC; every 2 weeks, N = 6): 2 N
ORR (advanced NSCLC; every 2 weeks, N = 6, (95% CI)): 33 (4–78) %
mDOR (advanced NSCLC; [7]): NR (3.7–NR)
mPFS (advanced NSCLC; [7]): 2.7 (1.0–NR) mo
CR (advanced NSCLC; every 3 weeks, N = 25): 0 N
PR (advanced NSCLC; every 3 weeks, N = 25): 4 N
ORR (advanced NSCLC; [8]): 16 (5–36) %
mDOR (advanced NSCLC; [8]): 5.7 (1.5–9.9) mo
mPFS (advanced NSCLC; [8]): 2.9 (1.4–6.1) mo
antitumor activity compared with standard chemotherapy ([4]; patient-derived xenograft models): greater antitumor activity than standard chemotherapy
antitumor effect in patient-derived xenograft models ([4]; preclinical): sustained tumor regression
effect on tumor-initiating cells (TICs) ([4]; serial transplantation experiments): reduced the frequency of TICs
